Assay outcomes from PubChem BioAssay.
Most compounds without a hit are left out; they make up all but 4% or so of the library.
NTR1 agonist: NTR1 (human) agonism; P30989; 330,000 compounds, 0.17% hits; activation, % at 20 µM; NTR1-U2OS beta-arrestin-GFP spot imaging, agonist mode;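 active means activation at or above 40% of the spot to cytoplasm intensity ratio, with at least 20 cells analyzed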;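 further: 0% = DMSO without peptide and 100% = 100 nM NTR1 peptide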
TAAR1 ag: human TAAR1 agonism | Q96RJ0 | activation, % at 3 µM | CHO RD-HGA16 TAAR1, Fluo-8 calcium fluorescence; vehicle wells 0%, saturating PEA agonist 100% | 360,000 compounds, 0.99% hits;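 active means activation above the mean activation of all test compounds in the run plus 3 SD, cut at about 38% in these data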
Target sequence (Q96RJ0 whole entry, looked up): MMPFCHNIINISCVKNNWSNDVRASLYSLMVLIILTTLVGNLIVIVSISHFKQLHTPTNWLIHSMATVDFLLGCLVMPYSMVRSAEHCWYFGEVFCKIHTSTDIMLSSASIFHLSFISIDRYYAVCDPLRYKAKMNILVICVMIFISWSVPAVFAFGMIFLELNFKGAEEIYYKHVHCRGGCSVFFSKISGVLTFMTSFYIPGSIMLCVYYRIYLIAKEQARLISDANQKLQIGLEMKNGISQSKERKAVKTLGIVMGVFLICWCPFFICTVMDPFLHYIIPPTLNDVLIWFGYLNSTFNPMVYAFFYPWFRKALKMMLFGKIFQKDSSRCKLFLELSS
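Test system: RD-HGA16 (CHO) cells co-expressing Gα16 and hTAAR1 | Doses: Single dose, 3 µM | Schedule: 17-24 h seeding, 75 min 37 °C dye, 30 min RT | Evaluation: % activation from peak over basal fluorescence ratio, DMSO-to-PEA scaled | Technique: Kinetic Fluo-8 calcium fluorescence | Benchmarks: Low control DMSO, high control PEA (EC100)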
OX1R antag-1: antagonists of human orexin 1 receptor (OX1R). O43613. OX1R-expressing cells, FRET antagonist read-out. inhibition, % at 6.6 µM. 330,000 compounds, 1.8% hits; in the data active means inhibition mostly above about 38%, no sharp cut-off; inactive means mostly below about 40%;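 further: 0% = agonist challenge alone and 100% = reference antagonist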
OX1R antag-2: blocks the human orexin 1 receptor; CHO/OX1R cells, Fluo-8 calcium fluorescence, orexin A; O43613; 330,000 compounds, 0.43% hits; AID 434989; inhibition, % at 5 µM;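 active means inhibition above its plate's threshold, mean inhibition of all tested compounds on the plate plus 3 SD, cut at about 37% in these data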;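 further: 0% = orexin A challenge wells and 100% = SB-334867-A antagonist wells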
CHO parental Ca: counter-screen for OX1R antagonists: effect in parental CHO cells. 330,000 compounds, 0.63% hits. inhibition, % at 5.6 µM. AID 463079. parental CHO-K1, ATP-induced calcium, Fluo-8 fluorescence;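 active means inhibition above that plate's mean sample inhibition plus 3 SD, cut at about 26% in these data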;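 further: 0% = ATP-challenged DMSO wells and 100% = DMSO wells without ATP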
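Test system: untransfected parental CHO cell line. Compound: one dose, 5.6 µM nominal. Detection: intracellular calcium via Fluo-8 no-wash fluorescent dye. Measure: % inhibition. Benchmarks: ATP-challenged DMSO wells low, unchallenged DMSO wells high.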
TAAR1 antagonist: antagonists of human TAAR1 | Q96RJ0 | CHO RD-HGA16 TAAR1, Fluo-8 calcium fluorescence, antagonist | inhibition, % at 3 µM | 360,000 compounds, 1.5% hits | AID 624466;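 active means inhibition above a per-plate cutoff, the mean inhibition of test compounds on that plate plus 3 SD, cut at about 49% in these data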;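 further: 0% = DMSO plus EC80 beta-PEA response and 100% = DMSO alone without agonist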
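Test system – hTAAR1-expressing CHO RD-HGA16 cells, Gα16-coupled · Reagent – β-PEA at EC80 concentration, post-compound challenge · Compound dosing – 3 µM, single point · Timing – 140 s kinetic read after compound, 140 s after agonist · Detection – Fluo-8 intracellular calcium dye fluorescence, real-time kinetic reads · Control set – DMSO and EC80 PEA controls · Repeats – n of 1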
OX1R HTRF confirm: OX1R (human) antagonism, HTRF confirmed; shares compounds with OX1R antag-1; OX1R-expressing cells, HTRF antagonist assay; inhibition, % at 6.6 µM; 1,800 compounds, 49% hits; AID 492964; in the data active means inhibition above about 55%;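 further: CHO cells expressing OX1R stimulated with orexin A at about EC80; 0% = agonist challenge alone and 100% = reference antagonist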
CHO-K1 HTRF: signal in parental CHO-K1 cells, OX1R antagonist counter-screen; shares compounds with OX1R antag-1; HTRF counterscreen; inhibition, % at 6.6 µM; 1,800 compounds, 48% hits; in the data active means inhibition above about 17%;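 further: 0% = agonist challenge with vehicle and 100% = vehicle alone without agonist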
An asterisk follows results filed as active.

Screening CC(C)(CO)N=C1NS(=O)(=O)c2cc([N+](=O)[O-])ccc21 returned NTR1 agonist 1, TAAR1 ag 0, OX1R antag-1 99*, OX1R antag-2 -10, CHO parental Ca -2, TAAR1 antagonist 15, OX1R HTRF confirm 56* and CHO-K1 HTRF 63*.
`CCOC(=O)c1ccc2[nH]c(C)c(C)c2c1` gave NTR1 agonist 0, TAAR1 ag -1, OX1R antag-1 93*, OX1R antag-2 24, CHO parental Ca -12, TAAR1 antagonist -12, OX1R HTRF confirm 66* and CHO-K1 HTRF 10.
CCOC(=O)c1c(C)[nH]c(C(=O)Nc2cc(OCC)c(N3CCOCC3)cc2OCC)c1C was read as NTR1 agonist 6, TAAR1 ag 8, OX1R antag-1 12, OX1R antag-2 -14, CHO parental Ca -13 and TAAR1 antagonist 2.
Screening COc1ccc(C(C(=O)NC2CCCCC2)N2CCC3(CC2)OCCO3)cc1 (stereo not drawn) returned NTR1 agonist 0, TAAR1 ag 9, OX1R antag-1 89*, OX1R antag-2 -3, CHO parental Ca 0, TAAR1 antagonist 3, OX1R HTRF confirm 14 and CHO-K1 HTRF 2.
CCN(C(=O)COC(=O)c1cc(=O)c2ccccc2o1)c1c(N)n(Cc2ccccc2)c(=O)[nH]c1=O was read as NTR1 agonist 1, TAAR1 ag 0, OX1R antag-1 12, OX1R antag-2 -14, CHO parental Ca 1 and TAAR1 antagonist -38.
For Cc1ccc(NC2CCCN(C(=O)c3ccccc3-c3ncc[nH]3)C2)cc1C (stereo not drawn) the results were NTR1 agonist 0, TAAR1 ag 0, OX1R antag-1 34, OX1R antag-2 -14, CHO parental Ca -22 and TAAR1 antagonist 10.
For NC(=O)c1ncn([C@@H]2O[C@H](C(=O)Nc3ccc(Oc4ccccc4)nc3)[C@@H](O)[C@H]2O)n1 the results were TAAR1 ag 1 and TAAR1 antagonist -19.
Screening COC(=O)c1ccc(CSc2nc3c(cnn3-c3ccc(F)cc3)c(=O)[nH]2)o1 returned NTR1 agonist 1, OX1R antag-1 14, OX1R antag-2 -23 and CHO parental Ca -16.
`O=[N+]([O-])c1ccc(Sc2cc[n+]([O-])c3ccccc23)c([N+](=O)[O-])c1` gave NTR1 agonist 5, TAAR1 ag 3, OX1R antag-1 98*, OX1R antag-2 2, CHO parental Ca 5, TAAR1 antagonist -27, OX1R HTRF confirm 55* and CHO-K1 HTRF 78*.
For COC(=O)C1=C(C)N(Cc2ccccc2)C(=O)N[C@H]1c1cccc(C(F)(F)F)c1 the results were NTR1 agonist -2, TAAR1 ag 3, OX1R antag-1 11, OX1R antag-2 -28, CHO parental Ca -38 and TAAR1 antagonist 27.
Screening OCCCN=c1cc(-c2ccccc2)oc2ccc(Cl)cc12 returned NTR1 agonist 0, TAAR1 ag 2, OX1R antag-1 96*, OX1R antag-2 -24, CHO parental Ca -18, TAAR1 antagonist -8, OX1R HTRF confirm 36 and CHO-K1 HTRF 61*.
Screening CC(=O)OCCNc1cc(SC(C)C)c2nonc2c1[N+](=O)[O-] returned NTR1 agonist 2, TAAR1 ag 1, OX1R antag-1 104*, OX1R antag-2 -25, CHO parental Ca -11, TAAR1 antagonist -20, OX1R HTRF confirm 46 and CHO-K1 HTRF 72*.
COc1ccc(NC(=O)CCNS(=O)(=O)c2cccc3nsnc23)cc1OC was read as NTR1 agonist 0, TAAR1 ag 3, OX1R antag-1 84*, OX1R antag-2 -4, CHO parental Ca -1, TAAR1 antagonist 2, OX1R HTRF confirm 30 and CHO-K1 HTRF 25*.
